Results gathered from unrelated publications.
Lines come from different studies, so protocols differ.
Target: Calcium/calmodulin-dependent protein kinase type 1D (CAMK1D, Homo sapiens, UniProt Q8IU85)

C[C@@H](c1ccc(-n2cnc3c(N)ncnc32)cc1)N1CCc2nn(C)c(Cc3ccccc3)c2C1=O — remaining binding (binding; competition with immobilised ligand; 0.1 µM): 95%
FC(F)(F)Oc1cccc(-c2cnc3ccc(-c4ccncc4)nn23)c1 — remaining binding (cell-free assay; competition with immobilised ligand; 5 µM): 67%
Cc1cnn2ncc(-c3ccnc(N(C)C)n3)c2c1 — remaining binding (binding; 1 µM): 100%
CNC(=O)Nc1ccc2c(c1)[C@@]1(CC2)OC(=O)N(CC(=O)N(Cc2ccc(F)cc2)[C@@H](C)C(F)(F)F)C1=O — remaining binding (cell-free assay; competition with immobilised ligand; 1 µM): 100%
COc1cnc(Nc2cccc(S(N)(=O)=O)c2)nc1N1CCN(c2ccccc2)CC1 — remaining binding (binding; competition with immobilised ligand; 1 µM): 100%
O=C(NCC1CCOCC1)c1n[nH]cc1NC(=O)c1c(F)cccc1F — remaining binding (binding; competition with immobilised ligand; 1 µM): 96%
Cn1nc(C(=O)NCc2ccc(C(=O)O)cc2)cc1-c1ccc2[nH]ccc2c1 — remaining binding (cell-free assay; competition with immobilised ligand; 0.1 µM): 95%
CN(C)c1ncc(F)c(-c2cnn3ncccc23)n1 — remaining binding (binding; 1 µM): 78%
Nc1ncc2c(n1)-c1c([nH]c3ccc(C#CC4CC4)cc13)CCCC2 — remaining binding (binding; competition with immobilised ligand; 1 µM): 100%
O=C(c1ccc(Nc2ncc(Cl)c(-c3cc4ccccc4s3)n2)cc1)N1CCC(N2CCCC2)CC1 — remaining binding (binding; competition with immobilised ligand; 1 µM): 29%
CN([C@@H]1CCc2c(CC(=O)O)c3cc(S(C)(=O)=O)ccc3n2C1)S(=O)(=O)c1ccc(F)cc1 — remaining binding (cell-free assay; competition with immobilised ligand; 1 µM): 99%
O=C(c1ccc(Nc2ncc(Cl)c(-c3ccc(Cl)s3)n2)cc1)N1CCC(N2CCCC2)CC1 — remaining binding (binding; competition with immobilised ligand; 1 µM): 22%
C[C@H]1CCN(c2nccc(-c3cnn4ncccc34)n2)C1 — remaining binding (binding; 1 µM): 95%
COc1cnc(Nc2cccc(S(N)(=O)=O)c2)nc1N1CCN(c2ccccc2)C(=O)C1 — remaining binding (binding; competition with immobilised ligand; 1 µM): 99%
CN(C)c1nccc(-c2cnc3ncccn23)n1 — remaining binding (binding; 1 µM): 80%
Cc1nc(C2CCN(C(=O)c3ccc(OC(F)(F)F)cc3N)CC2)c2ncc(N3CCN(C)CC3)cc2n1 — remaining binding (cell-free assay; competition with immobilised ligand; 1 µM): 100%
N[C@H]1CCN(c2nccc(-c3cnn4ncccc34)n2)C1 — remaining binding (binding; 1 µM): 91%
N#Cc1ccc(Nc2ccc3[nH]c(=O)[nH]c3c2)c(Cl)c1 — remaining binding (cell-free assay; competition with immobilised ligand; 1 µM): 92%
COc1ccnn2ncc(-c3ccnc(N(C)C)n3)c12 — remaining binding (binding; 1 µM): 100%
O=C(c1ccc(Nc2nccc(-c3cc4ccccc4s3)n2)cc1)N1CCC(N2CCCC2)CC1 — remaining binding (binding; competition with immobilised ligand; 1 µM): 31%
CN(c1nccc(-c2cnn3ncccc23)n1)C1CC1 — remaining binding (binding; 1 µM): 100%
O=C(O)[C@H]1[C@H](Cn2nnc3ccccc3c2=O)CC[C@@H]1C(=O)c1ccc(OCCC2CCOCC2)cc1 — remaining binding (cell-free assay; competition with immobilised ligand; 1 µM): 96%
